High-throughput results from PubChem.
KCNK9 block – human KCNK9 channel inhibition; HEK293 KCNK9, FluxOR thallium flux fluorescence; active compounds read low; Q9NPC2; 1.2% of 310,000 active; B-score at 10 µM;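 active = ratio B-score over 3 SD below the library mean, with starting fluorescence within 5 SD of its mean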;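 note: negative B-score means less thallium flux so channel inhibition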
KCNQ1 inh – human KCNQ1 channel inhibition. CHO-K1 KCNQ1, FluxOR thallium flux fluorescence; active compounds read high. 1.3% of 310,000 active. B-score at 10 µM. AID 2642. P51787;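 active = compounds whose thallium flux B-score, printed positive for inhibition, exceeds three library SD while starting fluorescence stays within three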;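 note: channel opened by potassium depolarization with thallium stimulus after 20 min compound exposure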
hERG protect – shields human hERG channel from block by proarrhythmic agents; AID 1511; 0.51% of 310,000 active; CHO-hERG, FluxOR thallium flux, dofetilide IC70 present; activation (rescue from dofetilide block), less the hit threshold, % at 10 µM; Q12809;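 active = activation above the mean of controls blocked by dofetilide plus 5 SD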;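 note: thallium influx through hERG after potassium depolarization seen as dye fluorescence rise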
KCNQ1 pot – potentiators or activators of human KCNQ1 potassium channel. P51787. CHO-K1 KCNQ1, thallium flux FluxOR fluorescence; active compounds read high. B-score at 10 µM. 0.35% of 310,000 active. AID 2648;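 active = fluorescence ratio B-score, a plate-corrected score, at least three library SD, with initial intensity B-score within 5 SD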
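assay system = KCNQ1-transfected CHO-K1 cells | medium = assay buffer with matched DMSO | probe or stimulus = depolarizing K+/Tl+ stimulus, K2SO4 and Tl2SO4 each 12.5 mM in 5x stock | dosing = single dose | incubation = dye 90 min, compound 20 min, room temperature | detection = kinetic FluxOR fluorescence, 10 s baseline plus 110 s post-stimulus | evaluation = ratio B score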
KCNK3 block – human KCNK3 channel inhibition, primary screen | O14649 | CHO-KCNK3 thallium flux, FluxOR fluorescence; active compounds read low | B-score at 10 µM | 0.84% of 340,000 active;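 active = B-score under library mean minus 4 SD, starting fluorescence ratio at most library mean plus 5 SD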;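 note: more negative B-score means stronger inhibition of thallium flux through KCNK3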
Target sequence (O14649 whole entry, looked up): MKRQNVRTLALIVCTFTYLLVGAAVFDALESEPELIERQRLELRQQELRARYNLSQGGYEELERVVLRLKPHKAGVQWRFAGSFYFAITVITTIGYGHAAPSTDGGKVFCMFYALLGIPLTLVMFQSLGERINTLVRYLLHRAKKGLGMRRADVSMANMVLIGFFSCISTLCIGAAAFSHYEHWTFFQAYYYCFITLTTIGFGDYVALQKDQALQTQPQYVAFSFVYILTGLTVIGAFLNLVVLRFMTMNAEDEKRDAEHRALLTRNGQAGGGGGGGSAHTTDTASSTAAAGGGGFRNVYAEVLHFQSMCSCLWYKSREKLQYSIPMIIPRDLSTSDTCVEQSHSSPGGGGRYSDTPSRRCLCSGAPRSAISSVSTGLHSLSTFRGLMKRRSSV
Kir21 inh – Kir2.1 (mouse) channel inhibition | HEK293-Kir2.1, FluxOR thallium flux fluorescence; active compounds read low | 0.85% of 310,000 active | B-score at 10 µM | AID 1672;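 active = fluorescence ratio B-score at or below minus 3 SD of library scores, with starting-brightness B-score within 2 SD, cut at about -4.2 in these data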;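 note: channel flux triggered by added potassium and thallium sulfate stimulus; B-score of peak minus minimum fluorescence over baseline after thallium stimulus; more negative B-score means stronger Kir2.1 block with less thallium influx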
Large screens that a line does not name were inactive. Shown are actives, neighbours in structure and some others; about 3.7% of the full set was active somewhere.

N#Cc1ccsc1NC(=O)C1CCN(S(=O)(=O)c2cccs2)CC1	none
Cc1ccc(CN2C(=O)c3ccccc3NC2c2cc(Br)ccc2O)cc1 (configuration not stated)	KCNQ1 inh 13
COc1ccc(C2c3ccc4ccccc4c3Oc3ncn(CCN(C)C)c(=N)c32)cc1 (configuration not stated)	Kir21 inh -4.3
CC(C)(C)c1ccc(C(=O)NC(=S)N2CCCCCC2)cc1	hERG protect 8.4, KCNQ1 pot 22
C=CCN(CC=C)C(=S)NC(=O)/C=C/c1ccc(C)cc1	none
O=C(CSc1nc2sccc2c(=O)[nH]1)N1CCN(c2ccccc2)CC1	none
O=C(COC(=O)C1CCN(c2ccc(C(F)(F)F)cn2)CC1)c1cccc(Br)c1	none
Cc1cc(N=Cc2c(O)ccc3cc(Br)ccc23)no1	none
Cc1cccc(S(=O)(=O)N2CCCc3ccccc32)c1	Kir21 inh -6.4
Cc1ccc(-n2nc(CN3CCOCC3)c(-c3ccccc3)c2N)c(C)c1	none
Cc1cccc2sc(NC(=O)CN(C)S(=O)(=O)c3ccc(Br)s3)nc12	KCNK3 block -9.9
O=C(COC(=O)/C=C/c1ccc2c(c1)OCO2)NC1CC1	hERG protect 5.4
COc1ccc(CC(=O)N(Cc2ccccc2)C(C)C)cc1	Kir21 inh -4.3
CCCCCCCC(=O)Nc1ccc(C(=O)N/N=C/c2cccc([N+](=O)[O-])c2)cc1	hERG protect 8.9
Cc1ccn2c(NC(=O)C(C)(C)Oc3ccc(Cl)cc3)c(-c3cccs3)nc2c1	KCNK9 block -7.39
O=C(O)CCC(=O)Nc1cccc(-c2nnc(-c3ccccc3)o2)c1	none
Cc1cccc(C(=O)NNC(=S)NC(=O)c2cccs2)c1	none
CC(=O)c1ccc(OCc2cc(C(=O)N3CCC(c4ccncc4)CC3)no2)cc1	none
CCCCN1C(=O)/C(=C/C=C2\N(C)c3ccccc3C2(C)C)SC1=S	KCNQ1 inh 11 (no result: KCNK3 block)
CC1(C)CC(=O)/C(=C(/O)Cc2ccccc2)C(=NCCc2ccccc2)C1	Kir21 inh -4.27
CCC(C)(C)NC(=O)C(c1cccc(OC)c1)N(C(=O)c1ccn[nH]1)c1cccc(OC)c1 (configuration not stated)	KCNQ1 inh 8
CC1C(=O)C(C)C(c2cc(Br)ccc2O)NC1c1cc(Br)ccc1O (configuration not stated)	none (no result: KCNK9 block, KCNQ1 inh, hERG protect, KCNQ1 pot, Kir21 inh)
Cc1cc(C)nc(SCc2nnc(SCC(=O)N3CCCc4ccccc43)o2)n1	Kir21 inh -5.05
Cc1c(C)n(Cc2ccccc2)c2ccc(C(=O)OCCN(C)C)cc12	Kir21 inh -9.5
CSc1ccc(C(=O)C2CCCN(C(=O)c3nn(C)c(=O)c4ccccc34)C2)cc1 (configuration not stated)	none
COCCn1c(SCC(=O)NC2CCCC2)nc2c(c1=O)SCC2	none
COc1cc(C(=O)Nc2ccn(C)n2)ccc1OC(F)F	none (no result: KCNK9 block, KCNQ1 inh, hERG protect, KCNQ1 pot, Kir21 inh)
O=C(NC(=S)N(Cc1ccccc1)Cc1ccccc1)c1ccccc1F	hERG protect 16, KCNQ1 pot 13
c1csc(C2Nc3ccccc3-c3nc4ccccc4n32)c1 (configuration not stated)	Kir21 inh -4.5
CCCCN(CCCC)C(=S)NC(=O)c1ccccc1Cl	hERG protect 64.6, KCNQ1 pot 57
C/C(=N\NC(=O)c1c[nH]c2ccccc12)c1ccccn1	none
Cc1noc(C)c1COC(=O)COc1cccc2c1OC(C)(C)C2	Kir21 inh -5.52
Cc1cc(/C=C\c2ccc3cc(N(C)C)ccc3[n+]2C)c(C)n1-c1ccccc1	KCNK3 block -11 (no result: KCNK9 block, KCNQ1 inh, hERG protect, KCNQ1 pot, Kir21 inh)
NS(=O)(=O)c1cc(C(=O)OCC(=O)N2CCOCC2)ccc1Cl	none
COc1ccc(CN(Cc2cccn2C)S(=O)(=O)c2ccc(F)cc2)cc1	KCNK9 block -6.85
CCN(C[C@H]1N[C@@](Cc2ccccc2)(C(=O)OC)[C@H]2C(=O)N(Cc3ccccc3)C(=O)[C@@H]12)C(=O)COc1ccccc1	none (no result: KCNK9 block, KCNQ1 inh, hERG protect, KCNQ1 pot, Kir21 inh)
COc1ccc(C(=O)[C@@H]2CC[C@](C)(C(=O)O)C2(C)C)cc1	none
Cc1ccc(S(=O)(=O)N2CCCCC2)cc1C(=O)N(C)CC(=O)Nc1ccc(Cl)c(C(F)(F)F)c1	none
CC(C)(C)OC(=O)N1CCC[C@H]1c1nnc(SCc2ccccc2Cl)o1	Kir21 inh -8
CCC(=O)c1cc(Br)ccc1OCC(=O)N1CCN(S(=O)(=O)c2ccccc2)CC1	none (no result: KCNK9 block, KCNQ1 inh, hERG protect, KCNQ1 pot, Kir21 inh)
Oc1cccc(C=NN=C2c3ccccc3-c3ccccc32)c1	KCNK3 block -9.04 (no result: KCNK9 block, KCNQ1 inh, hERG protect, KCNQ1 pot, Kir21 inh)
N#C/C(=C\C=C\c1ccccc1[N+](=O)[O-])C(=O)NCc1ccccc1	none
Cc1ccc(O)c(Cn2nnc3ccccc32)c1	none
O=C1C(Cl)=C(Nc2ccc3cn[nH]c3c2)C(=O)c2ccccc21	KCNQ1 inh 9
CCCC(=Nc1ccc(N)cc1)C1=C(O)C(C(=O)OC)C(C)(C)CC1=O (configuration not stated)	none
O=c1cc(CN2CCN(C/C=C/c3ccccc3)CC2)c2cc(O)c(-c3ccccc3)cc2o1	none
O=S(=O)(c1ccc(F)cc1)N1CCN(c2ccc(-c3ccccc3)nn2)CC1	none
Cc1nn(-c2ccccc2)c(C)c1/C=N/NC(=O)CSc1nnc(SCc2ccccc2Cl)s1	KCNQ1 inh 6
CCN(CC)CCNc1ncnc2c1sc1nc(N3CCCC3)c3c(c12)CC(C)(C)OC3	KCNQ1 pot 8
O=C(Nc1ccccc1)Nc1sccc1-c1nc2ccccc2s1	none
CCN(CC)C(=S)NC(=O)c1ccc(Cl)cc1Cl	hERG protect 13.1, KCNQ1 pot 17
COc1ccccc1/C=C/C=C1\Oc2c(ccc(O)c2CN(C)C)C1=O	KCNQ1 inh 10
CC(C)(C)c1cc(N/C=C\c2nnnn2-c2ccc(Br)cc2)no1	hERG protect 7.3
O=C(Oc1ccc(Br)cc1C(=S)N1CCCC1)c1ccccc1Cl	KCNK9 block -8
CCCCn1cc(C(=O)c2cc(Br)ccc2O)cc(C#N)c1=O	none
COc1ccc(C(=O)Nc2cc(OC)ccc2OC)cc1	none
C=CCN(CC=C)C(=S)NC(=O)c1ccc(-c2ccccc2)cc1	KCNQ1 pot 15
Cc1ccc(-c2csc3nc[nH]c(=S)c23)cc1C	hERG protect 55.9, KCNQ1 pot 24
COc1cccc(N=C2NC(=O)/C(=C/c3cc([N+](=O)[O-])ccc3O)S2)c1	KCNQ1 inh 7
